Source: ChEMBL document CHEMBL1123762, “Synthesis and antiviral evaluation of carbocyclic analogues of 2-amino-6-substituted-purine 3'-deoxyribofuranosides” (1987)
Values after ≈ are worked out from the molar mass of the structure shown. Values joined by “and” are separate entries in the source; they are usually repeats but may differ in a detail not shown here. Equal values may be shown once.

Columns and labels:
Format in all cases: functional
[1] = tested on: unidentified influenza virus; test: Antiviral activity against the influenza Ao/PR/8/34 virus strain
In short: (§1)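 Cytopathic effect (CPE) inhibition in cell monolayers. Host cells: HSV-1 strain 377 (TK+) and HSV-2 strain MS (TK+) in Vero cells; HSV-1 strain HF (TK−) in H.Ep.-2 cells; influenza A0/PR/8/34 in Madin-Darby canine kidney cells. MIC50 is the concentration giving 50% inhibition of virus-induced CPE. ara-A was run as the positive control in the HSV tests.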

[2] = tested on: unidentified influenza virus; test: Antiviral activity is expressed as virus rating (VR) against the influenza Ao/PR/8/34 virus strain
In short: (§2)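 Virus rating (VR) from CPE inhibition in monolayers: HSV-1 377 and HSV-2 MS in Vero cells, HSV-1 HF in H.Ep.-2 cells, influenza A0/PR/8/34 in MDCK cells. A VR of 1.0 or more means definite, significant activity. A VR of 0.5–0.9 means marginal to moderate activity. A VR below 0.5 usually means no significant activity.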

[3] = tested on: Human alphaherpesvirus 1; test: Antiviral activity is expressed as virus rating (VR) against the HSV-1 377 strain; in short: as §2
[4] = tested on: Human alphaherpesvirus 1; test: Antiviral activity is expressed as virus rating (VR) against the HSV-1 HF strain; in short: as §2
[5] = tested on: Human alphaherpesvirus 1; test: Antiviral activity against the HSV-1 HF strain from monolayers of human epidermoid carcinoma (H.Ep.-2) cells; in short: as §1
[6] = tested on: Human alphaherpesvirus 1; test: Antiviral activity against the HSV-1 377 strain from monolayers of vero cells; in short: as §1
[7] = Ratio measured as the VR of C-3''-deoxyribofuranoside to the VR at a MIC of 3 ug/mL
[8] = Ratio measured as the VR of C-3''-deoxyribofuranoside to the VR at a MIC of 14 ug/mL
[9] = Ratio measured as the VR of C-3''-deoxyribofuranoside to the VR at a MIC of 54 ug/mL
[10] = Ratio measured as the VR of C-3''-deoxyribofuranoside to the VR at a MIC of 15 ug/mL
[11] = Ratio measured as the VR of C-3''-deoxyribofuranoside to the VR at a MIC of 18 ug/mL
[12] = Ratio measured as the VR of C-3''-deoxyribofuranoside to the VR at a MIC of 56 ug/mL
[13] = Ratio measured as the VR of C-3''-deoxyribofuranoside to the VR at a MIC of 6 ug/mL
[14] = Ratio measured as the VR of C-3''-deoxyribofuranoside to the VR at a MIC of 34 ug/mL

SMILES	MIC50 [1] [µg/mL]	VR [2]	VR [3]	VR [4]	MIC50 [5] [µg/mL]	further results
Nc1nc(N)c2nnn(C3CC(CO)CC3O)c2n1 (configuration not stated)	200 (≈ 754 µM)	1.3	–	–	–	–
Nc1nc(O)c2ncn(C3CC(CO)CC3O)c2n1 (configuration not stated)	260 (≈ 980 µM)	1.3	2.6 and 3.1 and 1.9	0	–	–
Nc1nc(Cl)c2ncn([C@@H]3C[C@H](CO)C[C@H]3O)c2n1	> 284	0.5	0.1	1.5	190 (≈ 670 µM)	–
Nc1nc2c(ncn2COCCO)c(=O)[nH]1 [ACYCLOVIR]	–	–	5.7	0	–	MIC50 ([6]; Human alphaherpesvirus 1, read-out: MIC50): 3 µg/mL (≈ 13.3 µM); Ratio [7]: 0.33
NC(=O)c1ncn([C@@H]2O[C@H](CO)[C@@H](O)[C@H]2O)n1 [RIBAVIRIN]	–	2.6 and 2.9	–	–	–	Ratio [8]: 0.45; Ratio [9]: 0.19
Nc1ncnc2c1ncn2[C@@H]1O[C@H](CO)[C@@H](O)[C@@H]1O [VIDARABINE]	–	–	2 and 2.1	2.4	6 (≈ 22.5 µM)	MIC50 [6]: 15 µg/mL and 18 µg/mL and 34 µg/mL; Ratio [10]: 1.3; Ratio [11]: 1.5; Ratio [12]: 1.44; Ratio [13]: 0.63; Ratio [14]: 0.95
